Laboratory results reported in ChEMBL document CHEMBL1122046, “Quaternary heterocyclylamino beta-lactams: a generic alternative to the classical acylamino side chain” (1982).
Values after ≈ are worked out from the molar mass of the structure shown.

Key:
Format in all cases: functional
Klebsiella aerogenes = experiment: Minimum inhibitory concentration against aerobic organism Enterobacter aerogenes strain 2828
How it was run: (§1)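 Agar-dilution MIC in µg/mL against aerobic bacterial strains on tryptocase soy agar, with inoculum applied as spots. Most series used 10^5 cfu per spot, and a later series used 10^4 cfu per spot. In some tables, footnoted strains were instead tested on Mueller-Hinton or nutrient agar. β-Lactamase-producing strains are flagged.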

Enterococcus faecalis = experiment: Minimum inhibitory concentration against aerobic organism Streptococcus faecalis strain 2864; how it was run: as §1
Escherichia coli = experiment: MIC against aerobic organism Escherichia coli strain 2891; conditions: Escherichia coli; read-out: MIC; how it was run: as §1
Salmonella = experiment: Minimum inhibitory concentration against aerobic organism Salmonella strain 3860; how it was run: as §1
Enterobacter cloacae = experiment: Minimum inhibitory concentration against aerobic organism Enterobacter cloacae strain 2646; conditions: Enterobacter cloacae; read-out: MIC; how it was run: as §1
Morganella morganii = experiment: Minimum inhibitory concentration against aerobic organism Morganella morganii strain 2833; conditions: Morganella morganii; read-out: MIC; how it was run: as §1
Klebsiella pneumoniae = experiment: Minimum inhibitory concentration against aerobic organism Klebsiella pneumoniae strain 4005; how it was run: as §1
Proteus mirabilis = experiment: Minimum inhibitory concentration against aerobic organism Proteus mirabilis strain 2830; conditions: Proteus mirabilis; read-out: MIC; how it was run: as §1
Pseudomonas aeruginosa = experiment: Minimum inhibitory concentration against aerobic organism Pseudomonas aeruginosa strain 2835; how it was run: as §1
Proteus vulgaris = experiment: Minimum inhibitory concentration against aerobic organism Proteus vulgaris strain 2829; conditions: Proteus vulgaris; read-out: MIC; how it was run: as §1
Staphylococcus aureus [1] = experiment: Minimum inhibitory concentration against aerobic organism Staphylococcus aureus strain 2868; conditions: Staphylococcus aureus; read-out: MIC; how it was run: as §1
Staphylococcus aureus [2] = experiment: Minimum inhibitory concentration against aerobic organism Staphylococcus aureus strain 2865; how it was run: as §1

| Compound | MIC (Klebsiella aerogenes) [µg/mL] | MIC (Enterococcus faecalis) [µg/mL] | MIC (Escherichia coli) [µg/mL] | MIC (Salmonella) [µg/mL] | MIC (Enterobacter cloacae) [µg/mL] | MIC (Morganella morganii) [µg/mL] | MIC (Klebsiella pneumoniae) [µg/mL] | MIC (Proteus mirabilis) [µg/mL] | MIC (Pseudomonas aeruginosa) [µg/mL] | MIC (Proteus vulgaris) [µg/mL] | MIC (Staphylococcus aureus [1]) [µg/mL] | MIC (Staphylococcus aureus [2]) [µg/mL] |
| --- | --- | --- | --- | --- | --- | --- | --- | --- | --- | --- | --- | --- |
| [N-]=[N+]=NCC1=C(C(=O)[O-])N2C(=O)[C@@H](Nc3cc[n+](Cc4ccccc4)cc3)[C@H]2SC1 | 8 (≈ 18.9 µM) | > 128 | 0.25 (≈ 0.592 µM) | 1 (≈ 2.37 µM) | 1 (≈ 2.37 µM) | > 128 | 64 (≈ 151 µM) | > 128 | > 128 | < 0.06 | 2 (≈ 4.73 µM) | 0.5 (≈ 1.18 µM) |
| CCOC(=S)SCC1=C(C(=O)[O-])N2C(=O)[C@@H](Nc3cc[n+](Cc4ccccc4)cc3)[C@H]2SC1 | > 128 | > 128 | 1 (≈ 1.99 µM) | 4 (≈ 7.97 µM) | 4 (≈ 7.97 µM) | > 128 | > 128 | > 128 | > 128 | 8 (≈ 15.9 µM) | 4 (≈ 7.97 µM) | 1 (≈ 1.99 µM) |
| O=C([O-])C1=C(Cl)CS[C@@H]2[C@H](Nc3cc[n+](Cc4ccccc4)cc3)C(=O)N12 | 8 (≈ 19.9 µM) | > 128 | 0.25 (≈ 0.622 µM) | 128 (≈ 319 µM) | 4 (≈ 9.95 µM) | > 128 | 64 (≈ 159 µM) | > 128 | > 128 | < 0.125 | 128 (≈ 319 µM) | 2 (≈ 4.98 µM) |
| O=C([O-])C1=C(CSc2cc[n+](Cc3ccccc3)cc2)CS[C@@H]2[C@H]([N-]c3cc[n+](Cc4ccccc4)cc3)C(=O)N12 | 1 (≈ 1.72 µM) | 64 (≈ 110 µM) | < 0.06 | 4 (≈ 6.89 µM) | < 0.06 | > 128 | 32 (≈ 55.1 µM) | 128 (≈ 220 µM) | > 128 | < 0.06 | 0.25 (≈ 0.43 µM) | < 0.06 |
| O=C([O-])C1=C(C[n+]2ccccc2)CS[C@@H]2[C@H]([N-]c3cc[n+](Cc4ccccc4)cc3)C(=O)N12 | 2 (≈ 4.36 µM) | 128 (≈ 279 µM) | < 0.06 | 2 (≈ 4.36 µM) | 0.125 (≈ 0.273 µM) | > 128 | 32 (≈ 69.8 µM) | > 128 | 64 (≈ 140 µM) | 0.25 (≈ 0.545 µM) | 0.5 (≈ 1.09 µM) | 0.125 (≈ 0.273 µM) |
| O=C([O-])CSc1nnc(SCC2=C(C(=O)[O-])N3C(=O)[C@@H](Nc4cc[n+](Cc5ccccc5)cc4)[C@H]3SC2)s1.[Na+] | 0.5 | > 128 | < 0.125 | 0.25 | 0.05 | 16 | 1 | 64 | 128 | < 0.125 | 4 | 1 |
| CC(=O)OCC1=C(C(=O)[O-])N2C(=O)[C@@H](Nc3cc[n+](COCc4ccc([N+](=O)[O-])cc4)cc3)[C@H]2SC1 | > 128 | > 128 | 1 (≈ 1.94 µM) | 128 (≈ 249 µM) | 64 (≈ 124 µM) | > 128 | 128 (≈ 249 µM) | > 128 | > 128 | 1 (≈ 1.94 µM) | 8 (≈ 15.5 µM) | 2 (≈ 3.89 µM) |

Now from value to compound:

| MIC (Klebsiella aerogenes) [µg/mL] | MIC (Enterococcus faecalis) [µg/mL] | MIC (Escherichia coli) [µg/mL] | MIC (Salmonella) [µg/mL] | MIC (Enterobacter cloacae) [µg/mL] | MIC (Morganella morganii) [µg/mL] | MIC (Klebsiella pneumoniae) [µg/mL] | MIC (Proteus mirabilis) [µg/mL] | MIC (Pseudomonas aeruginosa) [µg/mL] | MIC (Proteus vulgaris) [µg/mL] | MIC (Staphylococcus aureus [1]) [µg/mL] | MIC (Staphylococcus aureus [2]) [µg/mL] | Compound |
| --- | --- | --- | --- | --- | --- | --- | --- | --- | --- | --- | --- | --- |
| > 128 | > 128 | 64 | > 128 | > 128 | > 128 | > 128 | > 128 | > 128 | > 128 | > 128 | > 128 | Cn1nnnc1SCC1=C(C(=O)[O-])N2C(=O)[C@@H](Nc3cc[n+](COCC(Cl)(Cl)Cl)cc3C(=O)[O-])[C@H]2SC1.[Na+] |
| > 128 | > 128 | 128 (≈ 192 µM) | > 128 | > 128 | > 128 | > 128 | > 128 | > 128 | > 128 | > 128 | 128 (≈ 192 µM) | Cn1nnnc1SCC1=C(C(=O)[O-])N2C(=O)[C@@H](Nc3cc[n+](COCC(Cl)(Cl)Cl)cc3C(=O)OC(C)(C)C)[C@H]2SC1 |
| 128 (≈ 322 µM) | > 128 | 0.5 (≈ 1.26 µM) | > 128 | 1 (≈ 2.52 µM) | > 128 | > 128 | > 128 | > 128 | < 0.06 | 16 (≈ 40.3 µM) | 0.5 (≈ 1.26 µM) | O=C([O-])C1=C(CO)CS[C@@H]2[C@H](Nc3cc[n+](Cc4ccccc4)cc3)C(=O)N12 |
